Test results reported in ChEMBL document CHEMBL6177914, “Human microbiome derived synthetic antimicrobial peptides with activity against Gram-negative, Gram-positive, and antibiotic resistant bacteria” (RSC Med Chem, 2025).
Values after ≈ are worked out from the molar mass of the structure shown. Active and inactive are the calls of the source. The rule behind the calls is not given here. Peptide text beside a SMILES is read from it.

Legend:
[1] = Retention time of compound by RP-HPLC analysis; format: physicochemical
Outline: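 Analytical reversed-phase HPLC.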

Staphylococcus aureus [2] = assay: Antibacterial activity against methicillin resistant Staphylococcus aureus BAA 2313 assessed as inhibition of bacterial growth incubated for 24 hrs by absorbance based microplate reader analysis; format: functional
Outline: (§1)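 Broth microdilution. A single colony was grown 24 h in its recommended broth, then diluted 1:10 000 in the same medium. Peptide serial dilutions were added from DMSO stock at 4 µL per 196 µL inoculated medium. Plates were incubated aerobically or anaerobically as each pathogen requires, at 37 °C for 24 h, and OD600 was read. Duplicate wells; assay repeated five times independently.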

Enterococcus faecium [3] = assay: Antibacterial activity against vancomycin resistant Enterococcus faecium BAA 2317 assessed as inhibition of bacterial growth incubated for 24 hrs by absorbance based microplate reader analysis; format: functional; settings: for MIC: read-out: MIC100
Outline: as §1, with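 “read. MIC was the lowest concentration giving 100% growth inhibition.” for “read.”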

Escherichia coli [4] = assay: Antibacterial activity against Escherichia coli ATCC 33694 assessed as inhibition of bacterial growth incubated for 24 hrs by absorbance based microplate reader analysis; format: functional
Outline: (§2)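 Broth microdilution. An overnight single-colony culture in recommended broth was diluted 1:10 000, and peptide serial dilutions in DMSO were added (4 µL into 196 µL). Plates incubated 24 h at 37 °C, aerobic or anaerobic as required, then OD600 read. Inhibition was calculated against pathogen-only and blank wells.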

Pseudomonas aeruginosa [5] = assay: Antibacterial activity against Pseudomonas aeruginosa BAA 1744 assessed as inhibition of bacterial growth incubated for 24 hrs by absorbance based microplate reader analysis; format: functional; outline: as §2
Salmonella enterica [6] = assay: Antibacterial activity against Salmonella enterica ATCC 13314 assessed as inhibition of bacterial growth incubated for 24 hrs by absorbance based microplate reader analysis; format: functional; outline: as §2
Staphylococcus aureus [7] = assay: Bactericidal activity against Staphylococcus aureus ATCC 25923 assessed as inhibition of bacterial growth at MIC concentration incubated for 48 hrs by broth microdilution assay; format: functional, organism-based
Outline: (§3)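 From broth-microdilution wells showing no growth, 10 µL was spotted onto agar and incubated 48 h at 37 °C. Plates were inspected for colonies. Fidaxomicin at 1 µM served as control.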

Clostridioides difficile [8] = assay: Bactericidal activity against Clostridium difficile ATCC 43602 assessed as inhibition of bacterial growth at MIC concentration incubated for 48 hrs by broth microdilution assay; format: functional, organism-based; outline: as §3
Listeria monocytogenes [9] = assay: Bactericidal activity against Listeria monocytogenes ATCC 15313 assessed as inhibition of bacterial growth at MIC concentration incubated for 48 hrs by broth microdilution assay; format: functional, organism-based; outline: as §3
Staphylococcus aureus [10] = assay: Bactericidal activity against methicillin resistant Staphylococcus aureus BAA 2313 assessed as inhibition of bacterial growth at MIC concentration incubated for 48 hrs by broth microdilution assay; format: functional, organism-based
Outline: (§4)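 Plates were incubated 48 h at 37 °C and examined for colonies. A fidaxomicin-treated culture at 1 µM served as the control.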

Enterococcus faecium [11] = assay: Bactericidal activity against vancomycin resistant Enterococcus faecium BAA 2317 assessed as inhibition of bacterial growth at MIC concentration incubated for 48 hrs by broth microdilution assay; format: functional, organism-based; outline: as §4
Escherichia coli [12] = assay: Bactericidal activity against Escherichia coli ATCC 33694 assessed as inhibition of bacterial growth at MIC concentration incubated for 48 hrs by broth microdilution assay; format: functional, organism-based; outline: as §3
Pseudomonas aeruginosa [13] = assay: Bactericidal activity against Pseudomonas aeruginosa BAA 1744 assessed as inhibition of bacterial growth at MIC concentration incubated for 48 hrs by broth microdilution assay; format: functional, organism-based; outline: as §3
Salmonella enterica [14] = assay: Bactericidal activity against Salmonella enterica ATCC 13314 assessed as inhibition of bacterial growth at MIC concentration incubated for 48 hrs by broth microdilution assay; format: functional, organism-based; outline: as §3
Clostridioides difficile [15] = assay: Antibacterial activity against Clostridium difficile ATCC 43602 assessed as inhibition of bacterial growth incubated for 24 hrs by absorbance based microplate reader analysis; format: functional; settings: read-out: MIC100
Listeria monocytogenes [16] = assay: Antibacterial activity against Listeria monocytogenes ATCC 15313 assessed as inhibition of bacterial growth incubated for 24 hrs by absorbance based microplate reader analysis; format: functional; settings: for MIC: read-out: MIC100; outline: as §1
Caco-2 [17] = assay: Anti-inflammatory activity in human Caco-2 cells infected with Clostridium difficile ATCC 43602 assessed as reduction in IL-6 level at MIC concentration by ELISA relative to control; format: functional; design: scale not given: the % may be the effect or the level left
Outline: (§5)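 Caco-2 cells grown in DMEM + 10% FBS, 37 °C, 5% CO2, to 90% confluence, then seeded 30 000 cells/well and held 24 h. C. difficile was grown overnight anaerobically in meat broth, washed in PBS, and 1 µL of 0.5 OD600 culture added per 300 µL medium. […] Cytokine in supernatant measured by ELISA; three independent replicates.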

Caco-2 [18] = assay: Anti-inflammatory activity in human Caco-2 cells infected with Clostridium difficile ATCC 43602 assessed as reduction in TNFalpha level at MIC concentration by ELISA relative to control; format: functional; design: scale not given: the % may be the effect or the level left; outline: as §5
Caco-2 [19] = assay: Anti-inflammatory activity in human Caco-2 cells infected with Clostridium difficile ATCC 43602 assessed as reduction in IL-1beta level at MIC concentration by ELISA relative to control; format: functional; design: scale not given: the % may be the effect or the level left; outline: as §5

Compound	Retention_time [1] [min]	Activity (Staphylococcus aureus [2])	Activity (Enterococcus faecium [3])	Activity (Escherichia coli [4])	Activity (Pseudomonas aeruginosa [5])	Activity (Salmonella enterica [6])	Activity (Staphylococcus aureus [7])	Activity (Clostridioides difficile [8])	Activity (Listeria monocytogenes [9])	Activity (Staphylococcus aureus [10])	Activity (Enterococcus faecium [11])	Activity (Escherichia coli [12])	Activity (Pseudomonas aeruginosa [13])	Activity (Salmonella enterica [14])	further results
H-MNKLNEVELSKI-NH2	11.81	inactive	inactive	inactive	inactive	inactive	Active	Active	Active	Active	Active	Active	Active	Active	
CC[C@H](C)[C@@H]1NC(=O)CNC(=O)CNC(=O)[C@H](CO)NC(=O)[C@H]([C@@H](C)CC)NC(=O)[C@H](CCCCN)NC(=O)[C@H](CO)NC(=O)[C@H](CC(C)C)NC(=O)[C@H](C(C)C)NC(=O)[C@@H]2CCCN2C(=O)[C@H]([C@@H](C)CC)NC(=O)[C@H](C(C)C)NC(=O)[C@H](CC(C)C)NC(=O)[C@@H]2CCCN2C(=O)CNC1=O (cyclo(LSKISGGIGPLVIPV))	18.35					inactive	Active	Active	Active	Active	Active	Active	Active	Active	MIC (Clostridioides difficile [15]): 0.9 µM (≈ 1.29 µg/mL); MIC (Listeria monocytogenes [16]): 1.5 µM (≈ 2.15 µg/mL); Activity (Caco-2 [17]): 4%
H-LSKISGGIGP-NH2	13.63	inactive	inactive	inactive	inactive	inactive	Active	Active	Active	Active	Active	Active	Active	Active	
H-DAWNHADELV-NH2	15.95		inactive	inactive	inactive	inactive	Active	Active	Active	Active	Active	Active	Active	Active	Activity (Listeria monocytogenes [16]): inactive; Activity (Caco-2 [18]): 0%
H-KISGGIGPLV-NH2	17.32	inactive	inactive	inactive	inactive	inactive	Active	Active	Active	Active	Active	Active	Active	Active	Activity (Listeria monocytogenes [16]): inactive
CC[C@H](C)[C@H](NC(=O)[C@H](C)NC(=O)[C@H](C)NC(=O)[C@@H](N)C(C)C)C(=O)N[C@@H](CC(C)C)C(=O)NCC(=O)N[C@@H](Cc1ccccc1)C(=O)N[C@@H](CC(C)C)C(=O)N[C@@H](C)C(=O)N[C@H](C(N)=O)[C@@H](C)O	14.9														
H-IGPLVIPVAAIL-NH2	15.83			inactive	inactive	inactive	Active	Active	Active	Active	Active	Active	Active	Active	MIC (Clostridioides difficile [15]): 1.8 µM; MIC (Enterococcus faecium [3]): 1.5 µM; Activity (Caco-2 [17]): 25%
H-KLNEVELSKISGG-NH2	14.98			inactive	inactive	inactive	Active	Active	Active	Active	Active	Active	Active	Active	MIC (Listeria monocytogenes [16]): 2.6 µM
H-HADELVAGVKQ-NH2	9.41			inactive	inactive	inactive	Active	Active	Active	Active	Active	Active	Active	Active	
H-LSKISG-NH2	9.94	inactive	inactive	inactive	inactive	inactive	Active	Active	Active	Active	Active	Active	Active	Active	
O=C(O)c1cn(C2CC2)c2cc(N3CCNCC3)c(F)cc2c1=O [CIPROFLOXACIN]															MIC (Enterococcus faecium [3]): 4 µM (≈ 1.33 µg/mL)
CC[C@H](C)[C@H](NC(=O)[C@H](C)NC(=O)[C@H](C)NC(=O)[C@@H](N)C(C)C)C(=O)N[C@@H](CC(C)C)C(=O)NCC(=O)N[C@@H](Cc1ccccc1)C(=O)N[C@@H](CC(C)C)C(=O)N[C@@H](C)C(=O)N[C@@H](C(N)=O)[C@H](C)O		inactive	inactive	inactive	inactive	inactive	Active	Active	Active	Active	Active	Active	Active	Active	Activity (Listeria monocytogenes [16]): inactive
H-AGVKQGWERS-NH2	6.41				inactive	inactive	Active	Active	Active	Active	Active	Active	Active	Active	Activity (Caco-2 [19]): 18%; Activity (Caco-2 [18]): 0%
CCc1c(Cl)c(O)c(Cl)c(O)c1C(=O)O[C@H]1[C@H](O)[C@H](OC)[C@H](OC/C2=C\C=C\C[C@H](O)/C(C)=C/[C@H](CC)[C@@H](O[C@@H]3OC(C)(C)[C@@H](OC(=O)C(C)C)[C@H](O)[C@@H]3O)/C(C)=C/C(C)=C/C[C@@H]([C@@H](C)O)OC2=O)O[C@@H]1C [FIDAXOMICIN]															MIC (Clostridioides difficile [15]): 1 µM (≈ 1.06 µg/mL); MIC (Listeria monocytogenes [16]): 1 µM (≈ 1.06 µg/mL); MIC (Enterococcus faecium [3]): 2 µM (≈ 2.12 µg/mL)
